Results reported in ChEMBL document CHEMBL4339227, “Stereoselective Synthesis of C-2 Alkylated Trihydroxypiperidines: Novel Pharmacological Chaperones for Gaucher Disease” (ACS Med Chem Lett, 2019).
Active and inactive are the calls of the source. The rule behind the calls is not given here.

Key:
Homo sapiens [1] = species: Homo sapiens; test: Chaperone activity at GCase N370/RecNcil mutant in human fibroblasts derived from Gaucher patient assessed as increase in GCase activity incubated for 4 days using 4-methylumbelliferyl-beta-D-glucoside substrate by spectrophotometry relative to untreated control
Homo sapiens [2] = species: Homo sapiens; test: Inhibition of GCase in human leukocytes extracts at 1 mM using 4-methylumbelliferyl-beta-D-glucoside substrate incubated for 1 hr by spectrophotometry relative to untreated control; assay type: cell-based
In short: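 Human leukocyte homogenates were used as the GCase source. Enzyme activity was measured with the test compound at 1 mM, and the result was expressed as percent inhibition.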

[3] = Inhibition of GCase in human leukocytes extracts using 4-methylumbelliferyl-beta-D-glucoside substrate incubated for 1 hr by spectrophotometry; assay type: cell-based
In short: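 Human leukocyte homogenates were used as the GCase source. IC50 was derived from GCase activity measured across a range of inhibitor concentrations.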

[4] = Competitive inhibition of GCase in human leukocytes extracts using 4-methylumbelliferyl-beta-D-glucoside substrate incubated for 1 hr by spectrophotometry; assay type: cell-based
Homo sapiens [5] = species: Homo sapiens; test: Chaperone activity at GCase N370/RecNcil mutant in human fibroblasts derived from Gaucher patient assessed as increase in GCase activity at 10 nM incubated for 4 days using 4-methylumbelliferyl-beta-D-glucoside substrate by spectrophotometry relative to untreated control
Homo sapiens [6] = species: Homo sapiens; test: Chaperone activity at GCase N370/RecNcil mutant in human fibroblasts derived from Gaucher patient assessed as increase in GCase activity at 50 uM incubated for 4 days using 4-methylumbelliferyl-beta-D-glucoside substrate by spectrophotometry relative to untreated control
Homo sapiens [7] = species: Homo sapiens; test: Chaperone activity at GCase L444P GBA gene mutant mutant in human fibroblasts derived from Gaucher patient assessed as increase in GCase activity at 100 uM incubated for 4 days using 4-methylumbelliferyl-beta-D-glucoside substrate by spectrophotometry relative to untreated control
Homo sapiens [8] = species: Homo sapiens; test: Chaperone activity at GCase N370/RecNcil mutant in human fibroblasts derived from Gaucher patient assessed as increase in GCase activity at 10 uM incubated for 4 days using 4-methylumbelliferyl-beta-D-glucoside substrate by spectrophotometry relative to untreated control
Homo sapiens [9] = species: Homo sapiens; test: Chaperone activity at GCase N370/RecNcil mutant in human fibroblasts derived from Gaucher patient assessed as increase in GCase activity at 1 uM incubated for 4 days using 4-methylumbelliferyl-beta-D-glucoside substrate by spectrophotometry relative to untreated control
Homo sapiens [10] = species: Homo sapiens; test: Chaperone activity at GCase N370/RecNcil mutant in human fibroblasts derived from Gaucher patient assessed as increase in GCase activity at 50 nM incubated for 4 days using 4-methylumbelliferyl-beta-D-glucoside substrate by spectrophotometry relative to untreated control
Homo sapiens [11] = species: Homo sapiens; test: Chaperone activity at GCase N370/RecNcil mutant in human fibroblasts derived from Gaucher patient assessed as increase in GCase activity at 100 uM relative to untreated control
Homo sapiens [12] = species: Homo sapiens; test: Chaperone activity at GCase N370/RecNcil mutant in human fibroblasts derived from Gaucher patient assessed as increase in GCase activity at 100 uM incubated for 4 days using 4-methylumbelliferyl-beta-D-glucoside substrate by spectrophotometry relative to untreated control

| Compound | inhibition (Homo sapiens [2]) | IC50 [3] | also measured |
| --- | --- | --- | --- |
| CCCCCCCCCCCCC[C@@H]1NC[C@@H](O)[C@@H](O)[C@@H]1O | 88% | 160 µM | Activity (Homo sapiens [1]): inactive |
| CCCCCCCC[C@H]1NC[C@@H](O)[C@@H](O)[C@@H]1O | 100% | 29.3 µM | Ki [4]: 18.5 µM; fold change (FC) (Homo sapiens [5]): 1.4; fold change (FC) (Homo sapiens [6]): 1.9; fold change (FC) (Homo sapiens [7]): 1.8; fold change (FC) (Homo sapiens [8]): 1.6 |
| CCCCCCCC[C@H]1[C@@H](O)[C@H](O)[C@H](O)CN1C | 50% | > 1000 µM |  |
| CCCCCCCCCCCC[C@H]1NC[C@@H](O)[C@@H](O)[C@@H]1O | 95% | 1.5 µM | fold change (FC) (Homo sapiens [9]): 1.4; Ki [4]: 3.6 µM |
| CCCCCCCCCCC[C@H]1NC[C@@H](O)[C@@H](O)[C@@H]1O | 100% | 7 µM | fold change (FC) (Homo sapiens [10]): 1.2 |
| CCCCCCCCN1C[C@@H](O)C(O)[C@H](O)C1 | 98% | 30 µM | fold change (FC) (Homo sapiens [11]): 1.25; fold change (FC) (Homo sapiens [12]): 1.26 |
| CCCCCCCCCCC[C@@H]1NC[C@@H](O)[C@@H](O)[C@@H]1O | 96% | 100 µM | fold change (FC) (Homo sapiens [10]): 1.3 |
| CCCCCCCCCCCCC[C@H]1NC[C@@H](O)[C@@H](O)[C@@H]1O | 98% | 9 µM |  |
| CCCCCCCCCCCC[C@@H]1NC[C@@H](O)[C@@H](O)[C@@H]1O | 91% | 23.3 µM | fold change (FC) (Homo sapiens [9]): 1.4 |
| CCCCCCCC[C@@H]1NC[C@@H](O)[C@@H](O)[C@@H]1O | 80% | 93.5 µM | fold change (FC) (Homo sapiens [5]): 1.3 |
